Reference: ChEMBL document CHEMBL4028848, “Discovery of N-{4-[5-(4-Fluorophenyl)-3-methyl-2-methylsulfanyl-3H-imidazol-4-yl]-pyridin-2-yl}-acetamide (CBS-3595), a Dual p38α MAPK/PDE-4 Inhibitor with Activity against TNFα-Related Diseases” (J Med Chem, 2017)
Several values for one entry are separate records, joined by “and”; a condition that tells them apart may be missing. Identical values can stand only once. Activity calls are given as the source filed them. No cut-off for these calls is given here.

Experiments:
[1] = tested on: Rattus norvegicus; test: In vivo inhibition of P38 MAPKalpha in Lewis rat assessed as decrease in LPS-stimulated TNFalpha level in serum at 10 mg/kg, po pretreated for 1 hr followed by LPS addition measured after 1.5 hrs post dose relative to control; type: functional
In short: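 Lewis rats, n = 8/group: females dosed orally at 10 mg/kg at −1, −3 or −5 h relative to LPS challenge, plus one male group dosed at −1 h. Male and female vehicle controls were given at −1 h. Serum TNFα was measured after LPS and compared with vehicle.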

[2] = target: Mitogen-activated protein kinase 11 (Homo sapiens) (UniProt Q15759); test: Inhibition of p38beta (unknown origin) at 10 uM relative to control
[3] = tested on: Mus musculus; test: Protection against LPS/galactosamine-induced endotoxemia in Balb/c mouse assessed as inhibition of plasma TNFalpha level at 10 mg/kg, po pretreated for 1 hr followed by LPS/galactosamine addition measured after 90 mins relative to control; type: functional
[4] = AUC (0 to t) in Wistar rat at 30 mg/kg, po administered as single dose via gavage by LC-MS/MS analysis; type: ADME, organism-based; settings: in vivo
In short: (§1)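 Male and female Wistar rats received a single oral gavage of 30 mg/kg. Parameters are given as the mean of the two sexes.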

[5] = target: CYP2D6 (Homo sapiens, UniProt P10635); test: Inhibition of CYP2D6 (unknown origin) at 10 uM by fluorimetric assay relative to control; type: ADME
In short: (§2)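 CYP1A2, CYP2C9, CYP2C19, CYP3A4 and CYP2D6 were tested as a panel for cytochrome P450 interaction.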

[6] = target: CYP2C19 (Homo sapiens, UniProt P33261); test: Inhibition of CYP2C19 (unknown origin) at 10 uM by fluorimetric assay relative to control; type: ADME; in short: as §2
[7] = tested on: Rattus norvegicus; test: Toxicity in Wistar rat assessed as change in body weight at 100 to 2500 mg/kg, po administered for 48 hrs followed by administration of 300 mg/kg, bid for 7 days starting 8 hrs interval between first and second dose measured after 7 days; type: organism-based; settings: in vivo, 168 h
In short: (§3)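 Wistar rats, maximum-tolerated-dose estimate in two steps. Step one: single oral doses of 100 (n = 1), 500 (n = 1) and 2500 mg/kg (n = 3), with clinical signs watched for 48 h. Step two: 300 mg/kg (n = 5) twice daily for 7 days, second dose 8 h after the first. After 7 days, body weight gain, blood cell number and composition, liver enzymes, and macroscopic liver and spleen were recorded.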

[8] = target: CYP2C9 (Homo sapiens, UniProt P11712); test: Inhibition of CYP2C9 (unknown origin) at 10 uM by fluorimetric assay relative to control; type: ADME; in short: as §2
[9] = target: CYP3A4 (Homo sapiens, UniProt P08684); test: Inhibition of CYP3A4 (unknown origin) at 10 uM by fluorimetric assay relative to control; type: ADME; in short: as §2
[10] = target: Mitogen-activated protein kinase 8 (Homo sapiens) (UniProt P45983); test: Inhibition of human recombinant full length N-terminal His6 tagged JNK1 expressed in Sf21 cells at 10 uM relative to control
[11] = target: CYP1A2 (Homo sapiens, UniProt P05177); test: Inhibition of CYP1A2 (unknown origin) at 10 uM by fluorimetric assay relative to control; type: ADME; in short: as §2
[12] = tested on: Mus musculus; test: Toxicity in DBA/1 mouse model of collagen-induced arthritis at 50 mg/kg, bid administered on day 22 post second injection of type 2 collagen; type: organism-based; settings: in vivo
In short: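 Male DBA/1 mice with collagen-induced arthritis were dosed at 50 mg/kg b.i.d. starting on day 22, 1 day after the type II collagen boost. Animals were monitored for signs of toxicity, including body weight loss relative to controls.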

[13] = tested on: Rattus norvegicus; test: Toxicity in Wistar rat assessed as effect on liver enzyme at 100 to 2500 mg/kg, po administered for 48 hrs followed by administration of 300 mg/kg, bid for 7 days starting 8 hrs interval between first and second dose measured after 7 days; type: organism-based; settings: in vivo, 168 h; in short: as §3
[14] = tested on: Rattus norvegicus; test: Toxicity in Wistar rat assessed as effect on microscopic appearance of liver at 100 to 2500 mg/kg, po administered for 48 hrs followed by administration of 300 mg/kg, bid for 7 days starting 8 hrs interval between first and second dose measured after 7 days; type: organism-based; settings: in vivo, 168 h
[15] = target: Mitogen-activated protein kinase 9 (Homo sapiens) (UniProt P45984); test: Inhibition of human recombinant full length N-terminal His6 tagged JNK2 expressed in Sf21 cells at 10 uM relative to control
[16] = tested on: Rattus norvegicus; test: Toxicity in Wistar rat assessed as effect on microscopic appearance of spleen at 100 to 2500 mg/kg, po administered for 48 hrs followed by administration of 300 mg/kg, bid for 7 days starting 8 hrs interval between first and second dose measured after 7 days; type: organism-based; settings: in vivo, 168 h
[17] = tested on: Rattus norvegicus; test: Toxicity in Wistar rat assessed as effect on number of blood cells at 100 to 2500 mg/kg, po administered for 48 hrs followed by administration of 300 mg/kg, bid for 7 days starting 8 hrs interval between first and second dose measured after 7 days; type: organism-based; settings: in vivo, 168 h; in short: as §3
[18] = Tmax in Wistar rat at 30 mg/kg, po administered as single dose via gavage by LC-MS/MS analysis; type: ADME, organism-based; settings: in vivo
In short: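 Male and female Wistar rats each received a single 30 mg/kg oral gavage dose. Tmax is the mean of males and females.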

[19] = Cmax in Wistar rat at 30 mg/kg, po administered as single dose via gavage by LC-MS/MS analysis; type: ADME, organism-based; set-up: dose 30 mg/kg, route oral; settings: in vivo; in short: as §1
[20] = tested on: Rattus norvegicus; test: Toxicity in Wistar rat assessed as effect on composition of blood cells at 100 to 2500 mg/kg, po administered for 48 hrs followed by administration of 300 mg/kg, bid for 7 days starting 8 hrs interval between first and second dose measured after 7 days; type: organism-based; settings: in vivo, 168 h; in short: as §3
[21] = target: Mitogen-activated protein kinase 10 (Homo sapiens) (UniProt P53779); test: Inhibition of human recombinant full length N-terminal His6 tagged JNK3 expressed in Sf21 cells at 10 uM relative to control
[22] = tested on: Mus musculus; test: Antiarthritic activity in DBA/1 mouse assessed as decrease in collagen-induced arthritic score at 50 mg/kg, bid administered on day 22 post second injection of type 2 collagen; type: functional, organism-based
In short: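 Collagen-induced arthritis in male DBA/1 mice. Dosing at 50 mg/kg b.i.d. began on day 22, one day after the second (boost) injection of type II collagen.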

[23] = Half life in Wistar rat at 30 mg/kg, po administered as single dose via gavage by LC-MS/MS analysis; type: ADME, organism-based; settings: in vivo
In short: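 Single oral gavage dose of 30 mg/kg given to male and female Wistar rats. PK parameters are reported as the mean of males and females.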

[24] = tested on: Liver; test: Drug level in rat liver microsomes treated with CBS-3595 at 10 to 100 uM; type: ADME, microsome
In short: (§4)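 Test compound incubated at 10, 30 and 100 μM with liver microsomes from rat, Cynomolgus monkey or human, and metabolites monitored.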

[25] = tested on: Liver; test: Drug level in human liver microsomes treated with CBS-3595 at 10 to 100 uM; type: ADME, microsome; in short: as §4
[26] = Drug level in cynomolgus monkey liver microsomes treated with CBS-3595 at 10 to 100 uM; type: ADME, Macaca fascicularis, microsome; in short: as §4
[27] = organism: Homo sapiens; test: Inhibition of PDE4 in human U937 cells assessed as [3H]cAMP hydrolysis at 10 uM relative to control; type: cell-based
[28] = target: Mitogen-activated protein kinase 14 (Homo sapiens, UniProt Q16539); test: Inhibition of p38alpha MAPK (unknown origin) at 1 uM relative to control
[29] = Ratio of Cmax in Wistar rat at 30 mg/kg, po administered as single dose via gavage to IC50 for P38 MAPKalpha in LPS-stimulated human whole blood assessed as decrease in TNFalpha level
[30] = Fraction unbound in human plasma at 5 uM by equilibrium dialysis relative to control; type: ADME, cell-free
[31] = tested on: Rattus norvegicus; test: Protection against LPS-induced endotoxemia in Wistar rat assessed as inhibition of plasma TNFalpha level at 10 mg/kg, po pretreated for 1 hr followed by LPS addition measured after 90 mins relative to control; type: functional
[32] = tested on: Rattus norvegicus; test: Toxicity in Wistar rat assessed as death at 100 to 2500 mg/kg, po administered for 48 hrs followed by administration of 300 mg/kg, bid for 7 days with 8 hrs interval between first and second dose measured after 7 days; type: organism-based; settings: in vivo, 168 h; in short: as §3
[33] = target: Voltage-gated inwardly rectifying potassium channel KCNH2 (Homo sapiens, UniProt Q12809); test: Inhibition of human ERG expressed in HEK293 cells by patch clamp method; type: cell-based
Voltage-gated inwardly rectifying potassium channel KCNH2, sequence (Q12809 whole entry): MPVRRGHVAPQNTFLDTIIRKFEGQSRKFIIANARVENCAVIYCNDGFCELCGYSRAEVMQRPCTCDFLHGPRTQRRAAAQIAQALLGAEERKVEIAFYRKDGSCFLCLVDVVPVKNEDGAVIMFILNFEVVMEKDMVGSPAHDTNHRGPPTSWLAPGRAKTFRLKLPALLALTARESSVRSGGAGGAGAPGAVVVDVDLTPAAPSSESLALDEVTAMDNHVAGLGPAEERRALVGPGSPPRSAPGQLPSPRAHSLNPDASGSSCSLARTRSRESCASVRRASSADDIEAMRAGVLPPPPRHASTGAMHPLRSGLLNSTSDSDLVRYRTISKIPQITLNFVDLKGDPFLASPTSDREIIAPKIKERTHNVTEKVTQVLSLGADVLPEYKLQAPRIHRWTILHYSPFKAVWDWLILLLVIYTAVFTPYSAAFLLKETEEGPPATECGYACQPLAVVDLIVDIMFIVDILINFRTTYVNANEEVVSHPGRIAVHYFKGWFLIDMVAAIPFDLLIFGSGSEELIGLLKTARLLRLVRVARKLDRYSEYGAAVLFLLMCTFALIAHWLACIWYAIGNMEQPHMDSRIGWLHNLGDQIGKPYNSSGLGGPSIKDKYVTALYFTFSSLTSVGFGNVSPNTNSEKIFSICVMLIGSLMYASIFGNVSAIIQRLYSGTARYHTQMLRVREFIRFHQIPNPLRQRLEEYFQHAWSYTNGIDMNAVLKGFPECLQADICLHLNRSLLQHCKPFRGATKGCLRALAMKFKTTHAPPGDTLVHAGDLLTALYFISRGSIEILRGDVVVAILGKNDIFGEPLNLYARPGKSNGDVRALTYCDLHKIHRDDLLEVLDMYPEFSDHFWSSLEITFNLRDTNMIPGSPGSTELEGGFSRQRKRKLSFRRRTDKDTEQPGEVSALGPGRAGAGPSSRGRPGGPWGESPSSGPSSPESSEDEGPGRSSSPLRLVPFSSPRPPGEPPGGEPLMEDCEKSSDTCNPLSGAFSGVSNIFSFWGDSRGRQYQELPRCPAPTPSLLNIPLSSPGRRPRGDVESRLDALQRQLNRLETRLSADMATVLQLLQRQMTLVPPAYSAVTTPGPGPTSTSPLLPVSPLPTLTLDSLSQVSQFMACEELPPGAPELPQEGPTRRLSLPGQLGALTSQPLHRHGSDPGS

Mitogen-activated protein kinase 10 (Homo sapiens), sequence (P53779 whole entry): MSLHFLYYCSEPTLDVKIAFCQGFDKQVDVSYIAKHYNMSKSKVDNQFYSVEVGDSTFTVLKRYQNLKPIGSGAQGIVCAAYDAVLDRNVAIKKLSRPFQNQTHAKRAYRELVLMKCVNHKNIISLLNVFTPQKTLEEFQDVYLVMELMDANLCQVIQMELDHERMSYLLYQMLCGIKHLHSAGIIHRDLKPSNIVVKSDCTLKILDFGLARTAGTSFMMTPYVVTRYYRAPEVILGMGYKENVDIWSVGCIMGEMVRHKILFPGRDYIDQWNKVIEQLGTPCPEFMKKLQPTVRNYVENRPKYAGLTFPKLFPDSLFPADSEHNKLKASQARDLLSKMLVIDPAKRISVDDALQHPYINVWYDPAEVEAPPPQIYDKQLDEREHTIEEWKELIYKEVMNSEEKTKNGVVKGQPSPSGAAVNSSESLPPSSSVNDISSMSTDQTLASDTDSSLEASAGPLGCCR
CYP2C9, sequence (P11712 whole entry): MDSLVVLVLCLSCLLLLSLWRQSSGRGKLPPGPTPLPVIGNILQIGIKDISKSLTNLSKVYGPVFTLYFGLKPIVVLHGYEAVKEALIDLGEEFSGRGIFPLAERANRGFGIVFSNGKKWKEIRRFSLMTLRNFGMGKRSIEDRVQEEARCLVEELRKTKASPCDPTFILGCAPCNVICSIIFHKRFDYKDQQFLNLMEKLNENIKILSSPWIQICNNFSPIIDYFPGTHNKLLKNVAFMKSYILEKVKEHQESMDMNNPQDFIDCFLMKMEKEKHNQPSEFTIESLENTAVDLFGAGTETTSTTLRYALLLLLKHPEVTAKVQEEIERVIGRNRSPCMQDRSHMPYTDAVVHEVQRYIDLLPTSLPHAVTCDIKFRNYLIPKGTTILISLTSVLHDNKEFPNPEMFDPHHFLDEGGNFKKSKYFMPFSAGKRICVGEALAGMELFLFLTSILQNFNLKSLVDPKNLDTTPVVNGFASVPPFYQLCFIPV
CYP3A4, sequence (P08684 whole entry): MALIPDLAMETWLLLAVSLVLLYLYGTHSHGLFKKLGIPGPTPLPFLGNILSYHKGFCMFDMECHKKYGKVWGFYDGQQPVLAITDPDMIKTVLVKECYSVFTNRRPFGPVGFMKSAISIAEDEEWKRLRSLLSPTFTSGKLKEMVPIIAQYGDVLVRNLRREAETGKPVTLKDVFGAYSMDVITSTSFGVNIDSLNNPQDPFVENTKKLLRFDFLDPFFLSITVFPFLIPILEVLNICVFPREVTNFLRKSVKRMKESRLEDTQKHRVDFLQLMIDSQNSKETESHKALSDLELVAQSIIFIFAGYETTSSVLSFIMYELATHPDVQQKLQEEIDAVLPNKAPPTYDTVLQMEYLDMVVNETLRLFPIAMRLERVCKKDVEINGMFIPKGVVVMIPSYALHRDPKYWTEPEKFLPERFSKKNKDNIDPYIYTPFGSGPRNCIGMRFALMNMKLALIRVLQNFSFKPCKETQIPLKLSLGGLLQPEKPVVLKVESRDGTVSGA
Mitogen-activated protein kinase 11 (Homo sapiens), sequence (Q15759 whole entry): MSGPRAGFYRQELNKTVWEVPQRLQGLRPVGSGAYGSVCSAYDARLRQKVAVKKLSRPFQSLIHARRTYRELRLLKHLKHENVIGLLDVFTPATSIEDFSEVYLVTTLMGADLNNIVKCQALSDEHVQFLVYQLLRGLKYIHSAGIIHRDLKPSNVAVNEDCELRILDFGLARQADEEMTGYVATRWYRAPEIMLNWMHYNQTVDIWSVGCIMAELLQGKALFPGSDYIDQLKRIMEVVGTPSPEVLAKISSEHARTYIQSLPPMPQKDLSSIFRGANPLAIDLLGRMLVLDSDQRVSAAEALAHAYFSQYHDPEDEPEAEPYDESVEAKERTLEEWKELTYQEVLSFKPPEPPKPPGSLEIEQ
CYP2C19, sequence (P33261 whole entry): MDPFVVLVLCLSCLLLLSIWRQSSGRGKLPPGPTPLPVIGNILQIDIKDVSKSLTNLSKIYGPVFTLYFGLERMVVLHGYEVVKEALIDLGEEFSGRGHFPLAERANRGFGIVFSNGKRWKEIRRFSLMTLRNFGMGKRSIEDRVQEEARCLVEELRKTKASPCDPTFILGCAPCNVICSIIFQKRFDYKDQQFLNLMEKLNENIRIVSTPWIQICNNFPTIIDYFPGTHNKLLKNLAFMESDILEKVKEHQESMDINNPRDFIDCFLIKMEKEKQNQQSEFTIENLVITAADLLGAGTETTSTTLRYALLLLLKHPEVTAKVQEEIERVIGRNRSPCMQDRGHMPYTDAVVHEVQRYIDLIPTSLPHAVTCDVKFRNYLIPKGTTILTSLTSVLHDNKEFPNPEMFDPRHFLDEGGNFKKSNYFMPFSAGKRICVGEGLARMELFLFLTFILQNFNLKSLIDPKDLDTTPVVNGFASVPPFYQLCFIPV
CYP2D6, sequence (P10635 whole entry): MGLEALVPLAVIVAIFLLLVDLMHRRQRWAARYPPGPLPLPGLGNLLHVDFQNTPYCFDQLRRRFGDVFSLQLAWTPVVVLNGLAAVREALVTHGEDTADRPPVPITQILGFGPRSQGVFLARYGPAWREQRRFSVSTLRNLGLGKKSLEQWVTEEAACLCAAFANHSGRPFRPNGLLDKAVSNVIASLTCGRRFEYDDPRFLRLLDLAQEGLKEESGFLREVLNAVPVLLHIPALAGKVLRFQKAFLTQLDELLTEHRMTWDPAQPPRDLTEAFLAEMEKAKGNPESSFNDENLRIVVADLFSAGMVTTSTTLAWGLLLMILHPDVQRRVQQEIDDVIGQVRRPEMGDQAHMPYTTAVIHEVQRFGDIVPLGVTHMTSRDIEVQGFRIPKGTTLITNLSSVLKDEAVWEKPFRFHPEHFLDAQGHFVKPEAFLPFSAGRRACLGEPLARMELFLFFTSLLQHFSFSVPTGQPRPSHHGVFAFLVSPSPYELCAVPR
CYP1A2, sequence (P05177 whole entry): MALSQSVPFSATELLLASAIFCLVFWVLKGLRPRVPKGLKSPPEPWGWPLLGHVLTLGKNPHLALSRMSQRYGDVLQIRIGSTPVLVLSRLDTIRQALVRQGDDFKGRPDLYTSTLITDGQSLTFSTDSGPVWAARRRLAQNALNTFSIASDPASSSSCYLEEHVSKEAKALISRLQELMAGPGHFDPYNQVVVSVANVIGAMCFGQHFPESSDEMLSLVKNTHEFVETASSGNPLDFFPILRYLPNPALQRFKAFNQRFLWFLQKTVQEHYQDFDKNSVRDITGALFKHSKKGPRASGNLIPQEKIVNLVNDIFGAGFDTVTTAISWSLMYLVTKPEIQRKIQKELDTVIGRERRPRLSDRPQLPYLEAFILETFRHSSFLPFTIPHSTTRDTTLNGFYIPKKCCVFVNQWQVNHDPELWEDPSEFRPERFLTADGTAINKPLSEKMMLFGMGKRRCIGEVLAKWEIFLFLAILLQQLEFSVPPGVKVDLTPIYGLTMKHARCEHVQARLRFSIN
Mitogen-activated protein kinase 8 (Homo sapiens), sequence (P45983 whole entry): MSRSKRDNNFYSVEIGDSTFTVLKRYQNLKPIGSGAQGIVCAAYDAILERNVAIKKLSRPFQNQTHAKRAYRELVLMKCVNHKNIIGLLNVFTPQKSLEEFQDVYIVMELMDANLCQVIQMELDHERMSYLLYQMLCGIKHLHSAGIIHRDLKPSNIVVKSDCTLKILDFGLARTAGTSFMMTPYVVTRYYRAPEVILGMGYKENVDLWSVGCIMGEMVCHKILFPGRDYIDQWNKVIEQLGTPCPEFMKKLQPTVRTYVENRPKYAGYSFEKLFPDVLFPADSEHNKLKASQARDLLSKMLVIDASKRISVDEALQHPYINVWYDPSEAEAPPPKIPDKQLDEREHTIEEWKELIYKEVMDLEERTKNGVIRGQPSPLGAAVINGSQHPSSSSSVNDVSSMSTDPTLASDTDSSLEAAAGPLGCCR

Compound `CCc1nc(-c2cccc(C)c2)c(-c2ccnc(NC(=O)c3ccccc3)c2)s1` [TAK-715] has an inhibition in vivo at 10 mg/kg [1] of 6%.
For `CSc1nc(-c2ccc(F)cc2)c(-c2ccnc(Nc3ccccc3)c2)[nH]1`, the inhibition [2] was > 70%, the inhibition in vivo at 10 mg/kg [3] was 60% and the AUC(0-t) [4] was 3710 ng·h/mL and 9.86 µM·h. For the same compound, the inhibition at 10 µM [5] was 74.5%, the inhibition at 10 µM [6] was 90% and the Activity [7] was “Non-Toxic”. The inhibition at 10 µM [8] was 60%, the inhibition at 10 µM [9] was 16.5% and the inhibition [10] was > 70%. For the same compound, the inhibition at 10 µM [11] was 72%, the Activity [12] was “Non-Toxic” and the Activity [13] was “Non-Toxic”. For the same compound, the Activity [14] was “Non-Toxic”, the inhibition [15] was > 70% and the Activity [16] was “Non-Toxic”. The Activity [17] was “Non-Toxic”, the Tmax [18] was 2 h and the Cmax [19] was 608 ng/mL and 1.61 µM. The Activity [20] was “Non-Toxic”, the inhibition [21] was > 70% and the Activity [22] was “Active”. The half-life [23] was 2.8 h.
For `CC(=O)Nc1cc(-c2c(-c3ccc(F)cc3)nc(S(C)(=O)=O)n2C)ccn1`, the Drug metabolism [24] was “Metabolite_Detected”, the Drug metabolism [25] was “Metabolite_Detected” and the Drug metabolism [26] was “Metabolite_Detected”.
Compound `CS(=O)(=O)c1nc(-c2ccc(F)cc2)c(-c2ccnc(NC3CCOCC3)c2)[nH]1` has an inhibition in vivo at 10 mg/kg [1] of 21% and an inhibition [27] of 36%.
`CC(=O)Nc1cc(-c2c(-c3ccc(F)cc3)nc([S@+](C)[O-])n2C)ccn1` gave an inhibition [28] of 11%.
In the case of `CSc1nc(-c2ccc(F)cc2)c(-c2ccnc(NC(C)=O)c2)n1C`, the inhibition [2] is reported as > 70%, the AUC(0-t) [4] is reported as 4930 ng·h/mL and 13.8 µM·h and the inhibition at 10 µM [5] is reported as 45%. For the same compound, the inhibition at 10 µM [6] was 4%, the Activity [7] was “Non-Toxic” and the inhibition at 10 µM [8] was 46%. For the same compound, the inhibition at 10 µM [9] was -7%, the Ratio [29] was 12.5 and the inhibition at 10 µM [11] was 18%. For the same compound, the Activity [12] was “Non-Toxic”, the Activity [13] was “Non-Toxic” and the fraction unbound at 5 µM [30] was 0.037. For the same compound, the inhibition in vivo at 10 mg/kg [31] was 97%, the Activity [14] was “Non-Toxic” and the Activity [16] was “Non-Toxic”. The Activity [17] was “Non-Toxic”, the Activity [32] was “Non-Toxic” and the IC50 [33] was 28.6 µM. For the same compound, the “inhibition (INH)” value ([33]; human, hek293) was “Dose-dependent effect”, the Tmax [18] was 1 h and the Cmax [19] was 738 ng/mL and 2.07 µM. The Activity [20] was “Non-Toxic”, the inhibition [21] was > 70% and the Activity [22] was “Active”. For the same compound, the half-life [23] was 3 h.
